In series [1] the target is T1, Peroxisome proliferator-activated receptor alpha (Homo sapiens) (UniProt Q07869).
T1 sequence (whole entry): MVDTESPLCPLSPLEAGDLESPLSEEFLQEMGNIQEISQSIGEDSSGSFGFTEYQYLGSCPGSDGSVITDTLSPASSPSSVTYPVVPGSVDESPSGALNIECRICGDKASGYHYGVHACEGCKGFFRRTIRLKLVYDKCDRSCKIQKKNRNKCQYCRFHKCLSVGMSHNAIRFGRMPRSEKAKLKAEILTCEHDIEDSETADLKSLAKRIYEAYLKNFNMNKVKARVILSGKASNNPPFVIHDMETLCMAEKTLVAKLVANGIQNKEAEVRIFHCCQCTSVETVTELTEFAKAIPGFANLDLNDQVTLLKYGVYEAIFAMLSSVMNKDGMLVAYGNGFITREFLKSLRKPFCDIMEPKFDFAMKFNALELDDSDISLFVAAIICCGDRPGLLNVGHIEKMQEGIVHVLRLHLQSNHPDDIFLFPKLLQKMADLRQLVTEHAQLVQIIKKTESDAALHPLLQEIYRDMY
Briefly: Agonist activity at Gal4-fused human PPARalpha LBD transfected in HEK293T cells assessed as maximal relative activation incubated for 14 to 16 hrs by dual-Glo luciferase assay relative to GW7647. The format is cell-based. To be noted: time 14-16 hrs. In a few lines: (§1)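 HEK293T cells transiently transfected with pFR-Luc, pRL-SV40 and Gal4 fusion of human PPAR hinge region plus LBD. Compound added 5 h later in Opti-MEM with 0.1% DMSO, then left overnight (14−16 h). Dual-Glo firefly/Renilla luciferase read, giving RLU. Fold activation is taken against the DMSO control. Max relative activation is set against 1 μM GW7647 (α) or L165,041 (δ). EC50 from a four-parameter fit. Duplicates, ≥3 independent runs.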

Series [2] deals with T2, Peroxisome proliferator-activated receptor alpha (Homo sapiens, UniProt Q07869).
T2 sequence (Q07869 whole entry): T1 sequence (whole entry)
The series is described as follows: Agonist activity at Gal4-fused human PPARalpha LBD transfected in HEK293T cells assessed as transcriptional activation incubated for 14 to 16 hrs by dual-Glo luciferase assay. The format is cell-based. The gist of the method: as §1

Series [3] has as its target T3, Peroxisome proliferator-activated receptor delta (Homo sapiens) (UniProt Q03181).
T3 sequence (whole entry): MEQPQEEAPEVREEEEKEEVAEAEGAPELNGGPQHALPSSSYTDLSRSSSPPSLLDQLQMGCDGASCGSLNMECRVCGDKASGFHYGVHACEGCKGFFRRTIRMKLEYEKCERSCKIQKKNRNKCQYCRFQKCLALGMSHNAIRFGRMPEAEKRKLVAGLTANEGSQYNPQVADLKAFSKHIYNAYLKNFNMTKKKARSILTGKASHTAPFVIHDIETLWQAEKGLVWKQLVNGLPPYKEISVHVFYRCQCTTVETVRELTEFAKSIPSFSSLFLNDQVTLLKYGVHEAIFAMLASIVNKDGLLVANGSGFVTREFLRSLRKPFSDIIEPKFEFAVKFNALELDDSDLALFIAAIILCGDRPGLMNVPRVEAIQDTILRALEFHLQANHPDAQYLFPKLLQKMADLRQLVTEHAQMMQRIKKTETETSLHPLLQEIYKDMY
The series is described as follows: Agonist activity at Gal4-fused human PPARdelta LBD transfected in HEK293T cells assessed as maximal relative activation incubated for 14 to 16 hrs by dual-Glo luciferase assay relative to L165,041. It is filed as cell-based. To be noted: time 14-16 hrs. The gist of the method: as §1

Series [4] deals with T4, Peroxisome proliferator-activated receptor delta (Homo sapiens, UniProt Q03181).
T4 sequence (Q03181 whole entry): T3 sequence (whole entry)
Briefly: Agonist activity at Gal4-fused human PPARdelta LBD transfected in HEK293T cells assessed as transcriptional activation incubated for 14 to 16 hrs by dual-Glo luciferase assay. It is filed as cell-based. The gist of the method:
as §1

Series [5] has as its target T5, Peroxisome proliferator-activated receptor gamma (Homo sapiens, UniProt P37231).
T5 sequence (P37231 whole entry): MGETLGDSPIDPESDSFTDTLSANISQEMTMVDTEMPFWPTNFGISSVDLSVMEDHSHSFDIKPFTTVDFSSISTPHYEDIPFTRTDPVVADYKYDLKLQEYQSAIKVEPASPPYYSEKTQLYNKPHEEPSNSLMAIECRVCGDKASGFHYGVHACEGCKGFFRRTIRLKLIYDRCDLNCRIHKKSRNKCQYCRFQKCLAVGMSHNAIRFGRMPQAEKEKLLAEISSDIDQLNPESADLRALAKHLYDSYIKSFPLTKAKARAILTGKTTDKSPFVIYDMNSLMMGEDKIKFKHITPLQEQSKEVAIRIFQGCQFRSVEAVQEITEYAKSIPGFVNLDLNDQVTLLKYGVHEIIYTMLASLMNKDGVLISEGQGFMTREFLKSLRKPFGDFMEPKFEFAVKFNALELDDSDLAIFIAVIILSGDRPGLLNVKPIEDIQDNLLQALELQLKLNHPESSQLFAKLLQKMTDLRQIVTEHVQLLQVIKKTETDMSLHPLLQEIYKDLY
The series is described as follows: Agonist activity at Gal4-fused human PPARgamma LBD transfected in HEK293T cells assessed as transcriptional activation incubated for 14 to 16 hrs by dual-Glo luciferase assay. It is filed as cell-based.

A short description of series [6]: Photostability of compound assessed as photochemical switch by measuring trans-isoform at 50 uM incubated for 8 hrs followed by irradiation with 460 nm UV light for 3 mins by HPLC analysis. It is filed as physicochemical.
Series [7] in a line: Photostability of compound assessed as photochemical switch by measuring cis-isoform at 50 uM incubated for 8 hrs followed by irradiation with 365 nm UV light for 3 mins by HPLC analysis. The format is physicochemical.
The target of series [8] is T1, Peroxisome proliferator-activated receptor alpha (Homo sapiens). The series is described as follows: Agonist activity at human Gal4-PPARalpha transfected in HEK293T cells assessed as increase in mCherry fluorescence at 300 nM incubated for 40 hrs by fluorescence microscopic analysis. It is filed as cell-based. Particulars: filed as agonist. In a few lines: (§2)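 HEK293T cells transfected separately with UAS-mCherry-NLS plus Gal4-PPARα-LBD, or […]-GFP plus Gal4-PPARδ-LBD. Cells pooled 5 h later and reseeded with compound in 0.1% DMSO. cis form preirradiated 3 min at 365 nm, then held with 75 ms 370 nm pulses every 15 s. Microscope images taken at 40 h. Integrated density set against 1 μM reference agonist. Duplicates, two independent runs.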

For series [9] the target is unchanged. The series is described as follows: Agonist activity at human Gal4-PPARalpha transfected in HEK293T cells assessed as increase in mCherry fluorescence at 10 nM incubated for 40 hrs by fluorescence microscopic analysis. The format is cell-based. The gist of the method:
as §2

The target of series [10] is T3, Peroxisome proliferator-activated receptor delta (Homo sapiens). The series is described as follows: Agonist activity at human Gal4-PPARdelta transfected in HEK293T cells assessed as increase in eGFP fluorescence at 300 nM incubated for 40 hrs by fluorescence microscopic analysis. It is filed as cell-based. The gist of the method: as §2
For series [11], the target named is T1, Peroxisome proliferator-activated receptor alpha (Homo sapiens). The series is described as follows: Agonist activity at human Gal4-PPARalpha transfected in HEK293T cells assessed as increase in mCherry fluorescence at 10 nM incubated for 8 hrs followed by irradiation with 365 nm UV light for 3 mins by fluorescence microscopic analysis. The format is cell-based. The gist of the method:
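Live HEK293T cells carrying UAS-mCherry-NLS plus Gal4-PPARα-LBD were treated with compound in 0.1% DMSO. mCherry read (ex 585, em 610 nm) hourly from 8 to 24 h and at 36 h. At 8 h, isomers switched by 3 min illumination at 365 or 460 nm. cis state held by Cell DISCO. Fold intensity against DMSO. n = 3.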

pEC50: −log10 of the molar value. Activity calls are given as the source filed them. No cut-off for these calls is given here.

For `CC(C)c1ccc(/N=N\c2ccc(OCCc3ccc(OC(C)(C)C(=O)O)cc3)cc2)cc1`, the values for the max activation in series [1] and in [3] were 19% and 22%, respectively. For the same compound, the negative-log EC50 (pEC50) (in general, the EC50 on a negative log10 scale, so that one unit is a factor of ten) in series [2] is 6.55; in series [4], 5.47.
For the compound `CC(C)(Oc1ccc(COc2ccc(/N=N/c3ccccc3)cc2)cc1)C(=O)O`, the max activation in [1] (filed as agonist) and in series [3] (filed as agonist) was 40% throughout. Moreover, the pEC50 was 5.43 in [2] and 5.55 in series [4].
In the case of `Cc1ccc(/N=N\c2ccc(OCCc3ccc(OC(C)(C)C(=O)O)cc3)c(C)c2)cc1`, the figures for the negative logarithm of the EC50 (pEC50) in [5], in series [2] and in [4] were 5.92, 6.19 and 6.10, respectively. The max activation in series [1] is 26%; in series [3], 32%.
Taken in the same sequence, the figures for `CC(C)(Oc1ccc(CCOc2ccc(/N=N\c3ccccc3)cc2)cc1)C(=O)O` were 5.22, 6.10, 5.22, 29% and 34%.
`Cc1ccc(/N=N\c2ccc(OCCc3ccc(OC(C)(C)C(=O)O)cc3)c(Cl)c2)cc1`: the Stability result in [6] was “Stable”. Moreover, the max activation turned out to be 41% in series [1] (filed as agonist) and 35% in [3]. The pEC50 in [2] is 6.54; in [4], 6.42.
Regarding `CC(C)(Oc1ccc(CCOc2ccc(/N=N/c3ccccc3)cc2)cc1)C(=O)O`, the pEC50 is 5.57 in series [5], 5.96 in series [2] and 5.66 in [4]. Further, the results for the max activation in [1] and in [3] (filed as agonist) were 31% and 61%, respectively.
Turning to `CC(C)(Oc1ccc(CCOc2ccc(/N=N/c3ccccc3)cc2C(F)(F)F)cc1)C(=O)O`, the max activation in series [1] (filed as agonist) came to 46%; in series [3] (filed as agonist), 45%. Further, the pEC50 is 8.05 in series [2] and 6.85 in series [4].
Regarding `Cc1ccc(/N=N/c2ccc(OCCc3ccc(OC(C)(C)C(=O)O)cc3)c(Cl)c2)cc1`, the max activation amounted to 76% in series [1] (filed as agonist) and 65% in series [3] (filed as agonist). Besides, the negative-log EC50 (pEC50) in [2] was 7.40; in series [4], 6.92. In series [7], the Stability entry is “Stable”.
On to `Cc1cc(/N=N\c2ccccc2)ccc1OCCc1ccc(OC(C)(C)C(=O)O)cc1`, for which the result in series [8] was Active. For the same compound, in series [6], the Stability result is on record as “Stable”. For the same compound, the outcome in series [9], in series [10] and in series [11] was inactive. Also, the max activation in [1] (filed as agonist) stood at 43%; in series [3] (filed as agonist) it was 41%. Moreover, the pEC50 in series [2] is 6.62; in series [4] it was 5.52.
For `Cc1ccc(/N=N/c2ccc(OCCc3ccc(OC(C)(C)C(=O)O)cc3)c(C(F)(F)F)c2)cc1`, the pEC50 in [5] is 5.92; in [2], 7.15; in [4], 6.95. Further, the results for the max activation in series [1] (filed as agonist) and in [3] (filed as agonist) were 87% and 43%, respectively.
Regarding `Cc1ccc(/N=N\c2ccc(OCCc3ccc(OC(C)(C)C(=O)O)cc3)cc2)cc1`, the results for the pEC50 in [5], in [2] and in [4] were less than 5.00, 5.96 and 5.42, respectively. Also, the max activation amounted to 22% in series [1] and 31% in series [3].
In the case of `CC(C)(Oc1ccc(CCOc2ccc(/N=N\c3ccccc3)cc2Cl)cc1)C(=O)O`, the pEC50 in [5] is 6.04; in series [2], 7.40; in [4], 6.46. The max activation was 45% in series [1] (filed as agonist) and 44% in [3] (filed as agonist).
Regarding `CC(C)(Oc1ccc(CCOc2ccc(/N=N\c3ccccc3)cc2C(F)(F)F)cc1)C(=O)O`, the max activation in series [1] (filed as agonist) is 42%; in series [3], 37%. The results for the negative-log EC50 (pEC50) in series [2] and in [4] were 7.15 and 6.51, respectively.
Regarding `Cc1ccc(/N=N\c2ccc(OCCc3ccc(OC(C)(C)C(=O)O)cc3)c(C(F)(F)F)c2)cc1`, the pEC50 is 5.89 in series [5], 6.72 in series [2] and 6.39 in [4]. Further, the max activation in [1] (filed as agonist) was found to be 41%; in series [3] (filed as agonist) it was 40%.
Take `CC(C)(Oc1ccc(CCOc2ccc(/N=N/c3ccc(Cl)cc3)cc2)cc1)C(=O)O`: the pEC50 in series [5] is 5.49; in series [2] it was 6.10; in [4], 5.10. Also, the max activation was determined as 26% in series [1] and 39% in series [3].
For the compound `CC(C)c1ccc(/N=N/c2ccc(OCCc3ccc(OC(C)(C)C(=O)O)cc3)cc2)cc1`, the max activation in series [1] came out at 25%; in series [3] (filed as agonist), 40%. The pEC50 in series [2] was 6.33; in [4], 5.75.
In the case of `CC(C)(Oc1ccc(CCOc2ccc(/N=N\c3ccc(Cl)cc3)cc2)cc1)C(=O)O`, the pEC50 in series [5] was less than 5.00; in series [2] it was 5.96; in [4], 5.09. Further, the max activation in series [1] worked out at 24%; in series [3], 28%.
For the compound `Cc1ccc(/N=N/c2ccc(OCCc3ccc(OC(C)(C)C(=O)O)cc3)c(C)c2)cc1`, the pEC50 was 5.64 in series [5], 7.44 in series [2] and 6.92 in series [4]. Further, the figures for the max activation in series [1] and in series [3] (filed as agonist) were 34% and 47%, respectively.
Consider `CC(C)(Oc1ccc(COc2ccc(/N=N\c3ccccc3)cc2)cc1)C(=O)O`, for which the max activation in series [1] worked out at 28%; in series [3] it was 26%. The pEC50 is 5.46 in series [2] and 5.39 in [4].
In the case of `CC(C)(Oc1ccc(CCOc2ccc(/N=N/c3ccccc3)cc2Cl)cc1)C(=O)O`, the pEC50 in series [5] is 6.09; in [2] it was 7.54; in [4], 6.62. For the same compound, the figures for the max activation in [1] (filed as agonist) and in [3] (filed as agonist) were 49% and 46%, respectively.
